A selection: hits, their analogues and other compounds. The true share with any hit is near 2.3%.
GPR7 antagonist: antagonists of human GPR7 (neuropeptides B/W receptor 1); GPR7-expressing cells, fluorescence antagonist assay; 1.1% of 290,000 active; inhibition, % at 4.4 µM; P48145; in the data active = inhibition above about 16%, passing the limit was not always enough;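 also: cells stimulated with the agonist NPW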
Target sequence (P48145 whole entry, looked up): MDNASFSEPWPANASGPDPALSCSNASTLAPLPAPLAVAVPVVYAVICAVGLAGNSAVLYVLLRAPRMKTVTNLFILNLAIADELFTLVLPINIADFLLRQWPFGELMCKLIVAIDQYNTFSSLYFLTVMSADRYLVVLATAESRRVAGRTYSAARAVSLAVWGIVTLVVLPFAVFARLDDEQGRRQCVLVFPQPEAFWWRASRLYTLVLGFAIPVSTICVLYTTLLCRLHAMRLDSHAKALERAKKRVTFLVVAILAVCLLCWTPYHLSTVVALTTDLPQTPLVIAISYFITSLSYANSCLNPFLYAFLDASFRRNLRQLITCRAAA
pCIP destab: lowers stability of the mouse p/CIP coactivator protein; AID 1984; Q05BA5; 0.01% of 290,000 active; F442A p/CIP-EGFP cells, EGFP fluorescence, 16 h; decrease of EGFP signal, % at 10 µM;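 active = EGFP signal decrease of at least 30% at 10 µM or well 3 SD below plate mean, unless failing retest; inactive = the rest, including hits failing retest or dose response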
CHT block: inhibitors of human choline transporter CHT. CHT-expressing cells, membrane potential dye, choline response; stronger effect = lower value. B-score at 10 µM. 0.86% of 310,000 active. Q9GZV3;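 active = B-score over 3 SD under the library average, and starting fluorescence ratio not unusually high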;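 also: choline stimulus applied at its EC90 after an EC20 pre-addition; B-score computed on integrated fluorescence ratio after choline addition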
T cell modulator: T cell immune modulation candidate | 0.068% of 330,000 active | 2C CD8+ T cell-vesicle binding, flow cytometry; stronger effect = lower value | response (vesicle binding), % at 7 µM;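 active = response, share of CD8 T cells binding vesicles, and their 90th percentile fluorescence all below set limits, cut at about 80% in these data, passing the limit was not always enough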;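 also: values below 100% mean blocked vesicle binding to the CD8+ T cells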
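incubation = binding step 1.5 h, 37 °C, antibody labelling 20 min, ice | test system = 2C mouse CD8+ T cells | read-out basis = percent CD8+ FL2 mean versus row control | controls = Peptide-free naked vesicles (low) and QL9 vesicles with 0.7% DMSO vehicle (high) | detection = flow cytometry of vesicle-bound cells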
CHT allo act: allosterically activates the human high affinity choline transporter; Q9GZV3; CHT-expressing cells, membrane potential dye, choline EC20; stronger effect = higher value; LV-AA mutant CHT in HEK293 cells; B-score at 10 µM; 0.49% of 310,000 active; AID 488977;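 active = initial fluorescence not abnormally high and integrated response B-score, plate-corrected, over 3 SD above library mean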
DSG3 Ab inh: blocks pemphigus antibody binding to human desmoglein-3; 0.48% of 310,000 active; P32926; DSG3-coupled beads, scFv-anti-DSG3-GFP binding, flow cytometry; stronger effect = lower value; binding (percent of control), % at 10 µM; AID 588358;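 active = binding more than 3 SD below its plate's average and above zero; inconclusive = below that plate limit but binding exactly zero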;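 also: hits lower antibody fragment binding to DSG3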
CHT activ conf: confirmation of human choline transporter (CHT) activators; 91% of 2,500 active; CHT-expressing cells, membrane potential dye fluorescence (FDSS); % of choline EC20–EC90 response window; HEK293 expressing CHT LV-AA mutant; choline added at its EC20; shares compounds with CHT allo act; activation, % at 10 µM;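 active = primary screen active, with duplicate mean activation above negative control mean plus 3 SD, cut at about 11% in these data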
HEK293 MP dye: activity in parental HEK293 cells lacking CHT | shares compounds with CHT allo act | membrane potential dye fluorescence (FDSS); measured after EC20 choline addition | ratio readout change at 10 µM, hits read low | 62% of 2,500 active | AID 623908;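 active = duplicate-averaged ratio beyond 3 SD from buffer wells, up or down, though filed actives are nearly all decreases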
Large screens that a line does not name were inactive (follow-up assays come after a bar, where shown).

CCNC(=O)N(CC)C[C@H]1N[C@@](Cc2ccccc2)(C(=O)OC)[C@H]2C(=O)N(C)C(=O)[C@@H]12	none (no result: GPR7 antagonist, pCIP destab, CHT block, CHT allo act)
CN1c2ccccc2C(O)=C(C(=S)Nc2ccc(Cl)cc2)S1(=O)=O	none
Cc1cccn2c1nc(=S)n2C(=O)c1ccco1	none | CHT activ conf 26.7 | HEK293 MP dye -20.9
COc1ccc(-c2c[n+](CC(=O)c3ccccc3)c3n2CCCCC3)cc1	none (no result: DSG3 Ab inh)
CN1CCN(CC(=O)Nc2cc(N(C)C)nc3ccccc23)CC1	none | CHT activ conf 38 | HEK293 MP dye -40
N#Cc1nc(Cc2cccc3ccccc23)oc1NCCCn1ccnc1	none
CN(C)S(=O)(=O)c1cc(NC(=O)CNCc2ccccc2)ccc1Cl	none
CCOC(=O)C(C)N1c2cccc3cccc(c23)S1(=O)=O (centres undefined)	none (no result: GPR7 antagonist, pCIP destab, CHT block, T cell modulator, CHT allo act)
CCCCN(CC)CCNC(=O)CN(C)S(=O)(=O)c1ccc2c(c1)c(=O)n(C)c(=O)n2C	none | CHT activ conf 32 | HEK293 MP dye -34
Cc1cnccc1CN(C)C(=O)CC1C(=O)NCCN1CC1CCCCC1 (centres undefined)	CHT allo act 7.72 | CHT activ conf inactive | HEK293 MP dye inactive
COc1cccc(C2CNC3(CCCC(C)C3)c3[nH]c4ccccc4c32)c1OC (centres undefined)	none | CHT activ conf 18 | HEK293 MP dye inactive
Cc1cc(C[n+]2ccccc2)c2nsnc2c1	CHT allo act 10.2 | CHT activ conf 44.7 | HEK293 MP dye -72.3
CCOC(=O)c1cnc2ccc(C(=O)OC)cc2c1Nc1cccc(C(=O)O)c1	CHT allo act 11 | CHT activ conf 75 | HEK293 MP dye -74
Cn1c(=O)[nH]c(=O)c2c1nc(SCCN1CCCCC1)n2Cc1ccccc1	CHT allo act 9.9 | CHT activ conf 58 | HEK293 MP dye -61
c1csc(-c2nc3nc4ccccc4nc3n2Cc2ccc3c(c2)OCO3)c1	CHT allo act 8.66 | CHT activ conf 15.4 | HEK293 MP dye inactive
COCCN(C(=S)Nc1ccc(OC)cc1)C(C)c1cccs1 (centres undefined)	CHT allo act 8.13 | CHT activ conf inactive | HEK293 MP dye inactive
Cn1c(C(=O)NCCCN2CCCCCC2)cc2c(=O)n(C)c3ccccc3c21	none
O=S(=O)(c1ccc(F)c(Cl)c1)N1CCN(C/C=C/c2ccccc2)CC1	none (no result: GPR7 antagonist, pCIP destab, CHT block, CHT allo act)
Cc1oc(-c2ccc(Cl)cc2)nc1CN1CCC(C(=O)NCCCN2CCCC(C)C2)CC1 (centres undefined)	none | CHT activ conf 54.8 | HEK293 MP dye -28
Cc1ccc(S(=O)(=O)NCC(=O)OCC(=O)N2CC(C)OC(C)C2)cc1 (centres undefined)	none (no result: GPR7 antagonist, pCIP destab, CHT block, CHT allo act)
O=C(NCc1ccc(F)cc1)C1CCCN(S(=O)(=O)c2ccc(-n3cnnn3)cc2)C1 (centres undefined)	none
Cc1ccccc1-c1nc(CN2CCC(C(=O)NCCCN3CCOCC3)CC2)c(C)o1	none | CHT activ conf 40.1 | HEK293 MP dye -25.9
Cc1onc(-c2ccccc2Cl)c1C(=O)Nc1cccc2cccnc12	none
N=c1c2c(n(Cc3ccccc3)c3c1CCC3)CCC2	none
O=C(CNC1=NCCC1)c1ccc2c(c1)OCCO2	none (no result: DSG3 Ab inh) | CHT activ conf 36 | HEK293 MP dye -28
COc1ccc([C@@H]2C[C@H]3[C@@H](CN2S(=O)(=O)c2ccccc2)C(=O)C[C@@H](c2ccccc2F)N3S(=O)(=O)c2ccc(C)cc2)cc1	none (no result: GPR7 antagonist, pCIP destab, CHT block, T cell modulator, CHT allo act)
N=c1c2c(n(Cc3ccc(Cl)cc3)c3c1CCC3)CCC2	CHT allo act 8.1 | CHT activ conf 51 | HEK293 MP dye -42
O=[N+]([O-])c1ccc(O)c(C=Nc2ccc3c(c2)OCO3)c1	none
COC(=O)c1ccc(CSc2ccc3nnc(-c4ccccn4)n3n2)o1	none | CHT activ conf 35 | HEK293 MP dye -36
CCN1CCc2c(sc(NC(=O)Cc3ccccc3)c2C(N)=O)C1	none
CCCCN(C(=O)C1CCCO1)c1c(N)n(CCC)c(=O)[nH]c1=O (centres undefined)	none (no result: GPR7 antagonist, pCIP destab, CHT block, CHT allo act)
CC1Cc2cc(S(=O)(=O)N3CCC(C(=O)N(C)Cc4ccco4)CC3)ccc2N1C(=O)C1CCC1 (centres undefined)	none
COc1cccc(C(=O)Nc2ccc3nc(N4CCOCC4)cc(C)c3c2)c1	CHT allo act 6.8 | CHT activ conf 42 | HEK293 MP dye -43
Cc1ccc(C(=O)OCC(=O)N2CCC(C)CC2)cc1S(=O)(=O)N1CCOCC1	none (no result: GPR7 antagonist, pCIP destab, CHT block, T cell modulator, CHT allo act)
Cc1cc(N2CCOCC2)nc2ccc(NC(=O)CCC(=O)N3CCCC(C)C3)cc12 (centres undefined)	none (no result: DSG3 Ab inh) | CHT activ conf 41 | HEK293 MP dye -36
COc1cc(OC)c(-c2nc(-c3ccncc3)no2)cc1OC	none | CHT activ conf 44.7 | HEK293 MP dye -43.4
N#Cc1cc([N+](=O)[O-])ccc1NCCCn1ccnc1	CHT allo act 7.3 | CHT activ conf 62.5 | HEK293 MP dye -59.5
COc1ccccc1NC(=O)N(C)C[C@@H]1OCc2cn(nn2)CCCC(=O)N([C@H](C)CO)C[C@H]1C	none (no result: GPR7 antagonist, pCIP destab, CHT block, T cell modulator, CHT allo act)
Cc1ccc(Cn2c(SCCN3CCCCC3)nc3c2c(=O)[nH]c(=O)n3C)cc1	CHT allo act 6.5 | CHT activ conf 53 | HEK293 MP dye -50
O=C(c1cccc(S(=O)(=O)NCc2ccccc2)c1)N1CCN(c2ccccc2Cl)CC1	none (no result: GPR7 antagonist, pCIP destab, CHT block, T cell modulator, CHT allo act)
Cc1ccc([N+](=O)[O-])cc1-c1ccc(/C=N/NC(=O)CN2CCOCC2)o1	none | CHT activ conf 51.0 | HEK293 MP dye -51.3
Cc1ccc(C)c(NC(=S)N2CCC(C(=O)c3ccc(F)cc3)CC2)c1	none (no result: GPR7 antagonist, pCIP destab, CHT block, T cell modulator, CHT allo act)
Cn1cc(C(=O)NC2CCCCC2)c(=O)c2cc(S(=O)(=O)N3CCCC3)ccc21	none
CCC(C)(C)C(=O)O[C@H]1C[C@@H](C)C=C2C=C[C@H](C)[C@H](CC[C@@H]3C[C@@H](O)CC(=O)O3)[C@H]21	none (no result: DSG3 Ab inh)
CCCn1c(-c2cccs2)nc2nc3ccccc3nc21	none
Cc1ccc2c(c1)N(CC(=O)NCCCN1CCN(C)CC1)C(=O)CO2	none
O/N=C/c1cccc[n+]1CCCCCC[n+]1ccccc1/C=N/O	CHT allo act 6.4 | CHT activ conf 44 | HEK293 MP dye -60
CN(C)c1ccc(/C=N/NC(=O)C(=O)/C=C2\NC3(CCCC3)Cc3ccccc32)cc1	CHT allo act 6.7 | CHT activ conf inactive | HEK293 MP dye inactive
O=C(Cn1c(-c2ccccc2)c[n+]2ccsc12)c1ccc(Br)cc1	none | CHT activ conf 41.8 | HEK293 MP dye -33.9
O=C(NC1CCCC1)C(c1ccc(F)cc1)N(Cc1ccc(F)cc1)C(=O)c1ccn[nH]1 (centres undefined)	none | CHT activ conf 25.4 | HEK293 MP dye inactive
CCOC(=O)c1nnn2c1nc(N1CCN(C)CC1)c1ccccc12	CHT allo act 8.61 (no result: DSG3 Ab inh) | CHT activ conf 58.1 | HEK293 MP dye -67.4

Source: PubChem BioAssay (several laboratories)
